Source: ChEMBL document CHEMBL1125411, “Effect of the 7-amino substituent on the inhibitory potency of mechanism-based isocoumarin inhibitors for porcine pancreatic and human neutrophil elastases: a 1.85-A X-ray structure of the complex between porcine pancreatic elastase and 7-[(N-tosylphenylalanyl)amino]-4-chloro-3- methoxyisocoumarin” (J Med Chem, 1992)

Columns and labels:
[1] = molecular target: T1, Neutrophil elastase (Homo sapiens) (UniProt P08246); assay: Compound was tested for the inactivation of human leukocyte (neutrophil) elastase(HLE)(HNE) expressed as rate constant; assay type: functional
T1 sequence (whole entry): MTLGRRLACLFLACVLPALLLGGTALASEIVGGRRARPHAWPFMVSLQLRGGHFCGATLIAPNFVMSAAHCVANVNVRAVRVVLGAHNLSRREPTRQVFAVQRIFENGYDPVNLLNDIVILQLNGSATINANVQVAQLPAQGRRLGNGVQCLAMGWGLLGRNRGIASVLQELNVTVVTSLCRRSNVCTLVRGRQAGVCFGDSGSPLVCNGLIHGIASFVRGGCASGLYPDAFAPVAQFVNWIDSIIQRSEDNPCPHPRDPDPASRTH
In short: (§1)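 HNE (0.1–2.0 μM) in 0.1 M Hepes, 0.5 M NaCl, pH 7.5, 25 °C, was incubated with inhibitor added from Me2SO (final 8–12% v/v). Timed aliquots were diluted 40–200-fold into MeO-Suc-Ala-Ala-Pro-Val-NA (0.1–0.125 mM), and residual activity was read at 410 nm. kobs came from ln(vt/v0) vs time and is reported as kobs/[I]. Very fast cases are lower limits.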

[2] = molecular target: Pancreatic elastase (Sus scrofa) (UniProt P08419+P00772); assay: Inactivation of porcine pancreatic elastase (PPE) expressed as rate constant.; assay type: functional
In short: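 PPE (0.1–2.0 μM) was incubated with inhibitor in 0.1 M Hepes, 0.5 M NaCl, pH 7.5, at 25 °C; inhibitor was added in Me2SO to a final 8–12% v/v. Aliquots taken over time were diluted 40–200-fold into Suc-Ala-Ala-Ala-NA (0.6–1.2 mM), with 4-nitroanilide release followed at 410 nm. First-order kobs came from ln(vt/v0) vs time and is given as kobs/[I].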

[3] = tested on: Pancreatic elastase (Sus scrofa); assay: Compound was tested for the inactivation of porcine pancreatic elastase(PPE) expressed as rate constant
[4] = molecular target: T1, Neutrophil elastase (Homo sapiens); assay: Inactivation of human leukocyte (neutrophil) elastase (HLE)(HNE) as rate constant; assay type: functional; in short: as §1
[5] = molecular target: T1, Neutrophil elastase (Homo sapiens); assay: Inactivation of human leukocyte (neutrophil) elastase(HLE)(HNE) as rate constant; in short: as §1

| SMILES | k obs / 1 [1] [M⁻¹ s⁻¹] | second-order inactivation rate constant (kobs/[I]) [2] [M⁻¹ s⁻¹] | [I] [3] [µM] | kobs/[I] (second-order inactivation rate constant) [4] [M⁻¹ s⁻¹] | k obs / 1 [5] [M⁻¹ s⁻¹] |
| --- | --- | --- | --- | --- | --- |
| COc1oc(=O)c2cc(NC(=O)OCC3c4ccccc4-c4ccccc43)ccc2c1Cl | 10000 | 20 | 600 | – | – |
| CCOC(=O)Nc1ccc2c(Cl)c(OC)oc(=O)c2c1 | – | 2000 | – | 47000 | – |
| COc1oc(=O)c2cc(NC(=O)Cc3ccccc3)ccc2c1Cl | – | 2000 | – | 37000 | – |
| COc1oc(=O)c2cc(NC(=O)c3ccccc3C(=O)O)ccc2c1Cl | – | 2700 | – | 52000 | – |
| COc1oc(=O)c2cc(NC(=O)OCc3ccccc3)ccc2c1Cl | – | 260 | – | 71000 | – |
| COc1oc(=O)c2cc(NC(=O)C(F)(F)C(F)(F)C(F)(F)F)ccc2c1Cl | – | 1100 | – | 47000 | – |
| COC(=O)CCC(=O)Nc1ccc2c(Cl)c(OC)oc(=O)c2c1 | – | 2200 | – | 43000 | – |
| COc1oc(=O)c2cc(NC(=O)N(CCc3ccccc3)Cc3ccccc3)ccc2c1Cl | – | 17 | – | 12000 | – |
| COc1oc(=O)c2cc(NC(=O)CCCC(=O)O)ccc2c1Cl | – | 900 | – | 51000 | – |
| COC(=O)Nc1cccc(C(=O)Nc2ccc3c(Cl)c(OC)oc(=O)c3c2)c1 | – | 2500 | – | 100000 | – |
| COc1oc(=O)c2cc(N=C=O)ccc2c1Cl | 9200 | 650 | 8.3 | – | – |
| COc1oc(=O)c2cc(NC(=O)C(NS(=O)(=O)c3ccc(C)cc3)C(C)C)ccc2c1Cl (centres undefined) | – | 1300 | – | 36000 | – |

Second part, the compound after the results:

| k obs / 1 [1] [M⁻¹ s⁻¹] | second-order inactivation rate constant (kobs/[I]) [2] [M⁻¹ s⁻¹] | [I] [3] [µM] | kobs/[I] (second-order inactivation rate constant) [4] [M⁻¹ s⁻¹] | k obs / 1 [5] [M⁻¹ s⁻¹] | SMILES |
| --- | --- | --- | --- | --- | --- |
| – | 2500 | – | 55000 | – | COc1oc(=O)c2cc(NC(=O)C(C)NS(=O)(=O)c3ccc(C)cc3)ccc2c1Cl (centres undefined) |
| – | 2400 | – | 130000 | – | COc1oc(=O)c2cc(NC(=O)CC(c3ccccc3)c3ccccc3)ccc2c1Cl |
| – | 7300 | – | 49000 | – | COc1oc(=O)c2cc(NC(=O)Nc3ccccc3)ccc2c1Cl |
| – | 6300 | – | 54000 | – | COc1oc(=O)c2cc(NC(=O)C(CC(C)C)NS(=O)(=O)c3ccc(C)cc3)ccc2c1Cl (centres undefined) |
| – | 6500 | – | 200000 | – | COc1oc(=O)c2cc(NC(=O)C(Cc3ccccc3)NS(=O)(=O)c3ccc(C)cc3)ccc2c1Cl (centres undefined) |
| – | 100 | – | 66000 | – | COc1oc(=O)c2cc(NC(=O)CC(CC(=O)O)c3ccccc3)ccc2c1Cl (centres undefined) |
| – | 7100 | – | – | – | COC(=O)c1ccccc1C(=O)Nc1ccc2c(Cl)c(OC)oc(=O)c2c1 |
| – | 2800 | – | 54000 | – | COC(=O)CCCC(=O)Nc1ccc2c(Cl)c(OC)oc(=O)c2c1 |
| – | 900 | – | 9500 | – | COc1oc(=O)c2cc(NC(=O)CCC(=O)O)ccc2c1Cl |
| – | 850 | 8.8 | – | 13000 | COc1oc(=O)c2cc(NC(=O)Oc3ccccc3)ccc2c1Cl |
| – | 20 | – | 52000 | – | COc1oc(=O)c2cc(NC(=O)C(c3ccccc3)c3ccccc3)ccc2c1Cl |
| – | 2300 | – | 30000 | – | COc1oc(=O)c2cc(NC(C)=O)ccc2c1Cl |
| – | 3100 | – | 66000 | – | COc1oc(=O)c2cc(NC(=O)CCc3ccccc3)ccc2c1Cl |
| – | 1500 | – | 84000 | – | COc1oc(=O)c2cc(NC(=O)C(NS(=O)(=O)c3ccc(C)cc3)c3ccccc3)ccc2c1Cl (centres undefined) |
